Measured values as given in ChEMBL document CHEMBL4371016, “Proline- and Arginine-Rich Peptides as Flexible Allosteric Modulators of Human Proteasome Activity” (J Med Chem, 2019).

Columns and labels:
[1] = compound: CC(C)C[C@H](NC(=O)[C@H](Cc1ccc(O)cc1)NC(=O)[C@@H]1CCCN1C(=O)[C@@H]1CCCN1C(=O)[C@H](CCCNC(=N)N)NC(=O)[C@@H]1CCCN1C(=O)[C@H](CCCNC(=N)N)NC(=O)[C@H](CCCNC(=N)N)NC(=O)[C@@H](N)CCCNC(=N)N)C(=O)N1CCC[C@H]1C(=O)N[C@@H](CCCNC(=N)N)C(=O)N[C@@H](Cc1c[nH]c2ccccc12)C(=O)NCC(=O)O; test: (§1) Non-competitive mixed-type inhibition of SDS-activated human erythrocytes 20S proteasome chymotrypsin like activity assessed as substrate Vmax using Suc-LLVY-AMC as substrate measured every 2 mins up to 60 mins by fluorescence assay
Method in brief: (§2)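 SDS-activated CP at 1.4 nM. Suc-LLVY-AMC varied from 20 to 200 μM at inhibitor levels of 0.05, 0.1 and 0.2 μM. Fluorescence read kinetically at 37 °C. […] Three independent replicates.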

[2] = compound: CC(C)C[C@H](NC(=O)[C@H](Cc1ccc(O)cc1)NC(=O)[C@H](CCCNC(=N)N)NC(=O)[C@H](CCCNC(=N)N)NC(=O)[C@@H](N)CCCNC(=N)N)C(=O)N1CCC[C@H]1C(=O)N[C@@H](CCCNC(=N)N)C(=O)N[C@@H](Cc1c[nH]c2ccccc12)C(=O)NCC(N)=O; test: as §1; method in brief: as §2
[3] = compound: CC(C)C[C@H](NC(=O)[C@H](Cc1ccc(O)cc1)NC(=O)[C@@H]1CCCN1C(=O)[C@@H]1CCCN1C(=O)[C@H](CCCNC(=N)N)NC(=O)[C@@H]1CCCN1C(=O)[C@H](CCCNC(=N)N)NC(=O)[C@H](CCCNC(=N)N)NC(=O)[C@@H](N)CCCNC(=N)N)C(=O)N1CCC[C@H]1C(=O)N[C@@H](CCCNC(=N)N)C(=O)N[C@@H](Cc1c[nH]c2ccccc12)C(=O)NCC(=O)O; test: (§3) Non-competitive mixed-type inhibition of SDS-activated human erythrocytes 20S proteasome chymotrypsin like activity assessed as substrate Km using Suc-LLVY-AMC as substrate measured every 2 mins up to 60 mins by fluorescence assay; method in brief: as §2
[4] = compound: CC(C)C[C@H](NC(=O)[C@H](Cc1ccc(O)cc1)NC(=O)[C@H](CCCNC(=N)N)NC(=O)[C@H](CCCNC(=N)N)NC(=O)[C@@H](N)CCCNC(=N)N)C(=O)N1CCC[C@H]1C(=O)N[C@@H](CCCNC(=N)N)C(=O)N[C@@H](Cc1c[nH]c2ccccc12)C(=O)NCC(N)=O; test: as §3; method in brief: as §2

B1: Proteasome Macropain subunit MB1 (Homo sapiens), P28074 (protein)
chain: MALASVLERPLPVNQRGFFGLGGRADLLDLGPGSLSDGLSLAAPGWGVPEEPGIEMLHGTTTLAFKFRHGVIVAADSRATAGAYIASQTVKKVIEINPYLLGTMAGGAADCSFWERLLARQCRIYELRNKERISVAAASKLLANMVYQYKGMGLSMGTMICGWDKRGPGLYYVDSEGNRISGATFSVGSGSVYAYGVMDRGYSYDLEVEQAYDLARRAIYQATYRDAYSGGAVNLYHVREDGWIRVSSDNVADLHEKYSGSTP
B1 was tested, and the Vmax [1] was 13.6 s⁻¹, the Vmax [2] was 13.5 s⁻¹ and the Km [3] was 17.4 µM. The Km [4] was 14 µM.
